Values after ≈ are worked out from the molar mass of the structure shown. Values belong to the molecule of their own block, whether it stands above or below them. Active and inactive are the calls of the source. The rule behind the calls is not given here.
Key:
DNA topoisomerase 1 [1] = target: T1, DNA topoisomerase 1 (Homo sapiens, UniProt P11387); experiment: Inhibition of DNA topoisomerase 1
T1 sequence (P11387 whole entry): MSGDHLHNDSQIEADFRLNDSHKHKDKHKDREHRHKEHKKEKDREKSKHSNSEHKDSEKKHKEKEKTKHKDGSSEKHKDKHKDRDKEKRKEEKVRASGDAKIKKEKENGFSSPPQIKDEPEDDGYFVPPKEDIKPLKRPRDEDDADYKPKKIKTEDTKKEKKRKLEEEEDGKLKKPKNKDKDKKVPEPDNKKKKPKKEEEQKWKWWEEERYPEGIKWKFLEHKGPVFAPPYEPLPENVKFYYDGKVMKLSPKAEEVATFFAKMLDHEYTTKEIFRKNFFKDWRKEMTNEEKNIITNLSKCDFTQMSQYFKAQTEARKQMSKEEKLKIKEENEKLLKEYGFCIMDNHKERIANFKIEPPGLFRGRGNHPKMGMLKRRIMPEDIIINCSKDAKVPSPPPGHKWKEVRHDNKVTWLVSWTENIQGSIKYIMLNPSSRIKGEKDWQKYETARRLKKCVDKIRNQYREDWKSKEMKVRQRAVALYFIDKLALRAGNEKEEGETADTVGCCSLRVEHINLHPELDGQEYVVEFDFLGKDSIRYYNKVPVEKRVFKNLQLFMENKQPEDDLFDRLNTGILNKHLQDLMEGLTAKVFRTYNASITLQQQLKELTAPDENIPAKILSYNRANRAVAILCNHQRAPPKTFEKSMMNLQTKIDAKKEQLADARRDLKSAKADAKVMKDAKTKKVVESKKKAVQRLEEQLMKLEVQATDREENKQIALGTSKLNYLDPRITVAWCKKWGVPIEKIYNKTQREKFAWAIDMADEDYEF

Staphylococcus aureus = experiment: Antimicrobial activity against Staphylococcus aureus ATCC 25923 after overnight incubation; type: functional
How it was run: (§1)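 MIC read after overnight incubation of fatty acid with each organism at 37 °C. Endpoint was the highest dilution preventing growth, compared with an uninoculated chemical-control well. Data come from at least three separate experiments in duplicate.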

Enterococcus faecalis = experiment: Antimicrobial activity against Streptococcus faecalis ATCC 29212 after overnight incubation; type: functional; how it was run: as §1
Pseudomonas aeruginosa = experiment: Antimicrobial activity against Pseudomonas aeruginosa ATCC 27853 after overnight incubation; type: functional; how it was run: as §1
Escherichia coli = experiment: Antimicrobial activity against Escherichia coli ATCC 25922 after overnight incubation; type: functional; how it was run: as §1
[2] = target: T2, DNA topoisomerase 1 (Homo sapiens) (UniProt P11387); experiment: Inhibition of human DNA topoisomerase 1 assessed as inhibition of uncoiling of supercoiled Tetrahymena pHOT1 DNA at 800 uM after 30 mins by agarose gel electrophoresis
T2 sequence (whole entry): T1 sequence (P11387 whole entry)
How it was run: (§2)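 Human placental topoisomerase I (1 unit relaxes 0.5 µg DNA in 15 min at 37 °C) was used with 0.25 µg supercoiled pHOT1 plasmid. Fatty acids in DMSO were tested at final 1000, 800, 500, 100 and 10 µM for 30 min at 37 °C. Reactions were stopped with SDS, then proteinase K (final 0.05 mg/mL, 30 min, 37 °C). Products were run on 1% agarose, stained with ethidium bromide, and bands imaged and quantitated.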

[3] = target: T2, DNA topoisomerase 1 (Homo sapiens); experiment: Inhibition of human DNA topoisomerase 1 assessed as inhibition of uncoiling of supercoiled Tetrahymena pHOT1 DNA at > 1000 uM after 30 mins by agarose gel electrophoresis; how it was run: as §2
DNA topoisomerase 1 [4] = target: T1, DNA topoisomerase 1; experiment: Inhibition of human DNA topoisomerase 1
[5] = target: T2, DNA topoisomerase 1 (Homo sapiens); experiment: Inhibition of human DNA topoisomerase 1 assessed as inhibition of uncoiling of supercoiled Tetrahymena pHOT1 DNA at […] after 30 mins by agarose gel electrophoresis

- IC50 (DNA topoisomerase 1 [1]): 31 µM
Structure (SMILES): CCCCCCCC/C=C\CCCCCCCC(=O)O [OLEIC ACID]

- MIC (Staphylococcus aureus): 80 µM (≈ 20.2 µg/mL)
- MIC (Enterococcus faecalis): 200 µM (≈ 50.5 µg/mL)
- inhibition [2]: Active
Structure (SMILES): CCCCCC/C=C\CC/C=C\CCCC(=O)O
- Activity (Pseudomonas aeruginosa): inactive
- Activity (Escherichia coli): inactive

- IC50 (DNA topoisomerase 1 [4]): 0.9 µM
Structure (SMILES): CCCCCCCCCCCCCCCCC/C=C\CC/C=C\CCCC(=O)O

- IC50 (DNA topoisomerase 1 [1]): > 1000 µM
Structure (SMILES): CCCCCCCC/C=C/CCCCCCCC(=O)O [ELAIDIC ACID]

More lines, now with the values behind:

Structure (SMILES): CCCCCCC#CCCC#CCCCC(=O)O
- inhibition [3]: inactive

Structure (SMILES): CC(C)CCC/C=C\CC/C=C\CCCC(=O)O
- MIC (Staphylococcus aureus): 240 µM (≈ 60.6 µg/mL)
- MIC (Enterococcus faecalis): 160 µM (≈ 40.4 µg/mL)

Structure (SMILES): CCCCCCCCCCCCCCCC(=O)O [PALMITIC ACID]
- MIC (Staphylococcus aureus): > 400 µM
- MIC (Enterococcus faecalis): > 400 µM
- MIC (Pseudomonas aeruginosa): > 400 µM
- MIC (Escherichia coli): > 400 µM
- inhibition [5]: inactive
